Data published in ChEMBL document CHEMBL1138484, “Synthesis and antiviral activity of 7-benzyl-4-hydroxy-1,5-naphthyridin-2(1H)-one HIV integrase inhibitors” (J Med Chem, 2009).
pIC50: −log10 of the molar value.

Columns and labels:
MT4 [1] = test: Cytotoxicity against human MT4 cells up to 8 to 10 uM after 5 days by MTS assay; assay type: cell-based; conditions: mt4, 120 h
Procedure, shortened: (§1)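 MT-4 cells in RPMI with 15% FBS, 10% T-cell growth factor and 10 µg/mL gentamicin, cultured 5 days at 37 °C, 5% CO₂. Compound-induced cytotoxicity (CCIC50) measured by MTS staining at OD 492 nm, in parallel with the HIV-1 IIIB antiviral MTS readout in the same cell line.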

[2] = Inhibition of HIV recombinant integrase strand transfer assay; parameters: species or system Human immunodeficiency virus
Procedure, shortened: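 Recombinant integrase (2 µM) preassembled with biotinylated donor DNA on streptavidin SPA beads (MOPS pH 7.2, MgCl₂, DTT, 5 min, 37 °C), then washed. Compound in DMSO (6.7% final) preincubated 60 min at 37 °C. [³H] target DNA added at 7 nM final, strand transfer run 25-45 min at 37 °C, EDTA quench, SPA readout. Mean ± standard error.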

[3] = system: Human immunodeficiency virus; test: Antiviral activity against pseudotype HIV after 2 days in absence of human serum albumin; assay type: functional, organism-based; conditions: Human immunodeficiency virus 1, 48 h
Procedure, shortened: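 VSV-G-pseudotyped HIV vector carrying luciferase, harvested from transfected 293T cells. Target 293T cells (2 × 10^4 per well) mixed with vector at about 100K CPM and plated onto compounds in DMEM + 10% FCS. Incubated 2 days at 37 °C, 5% CO2. Luciferase read by Steady Glo luminescence. Values are means ± standard error (N > 1).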

[4] = system: Human immunodeficiency virus; test: Antiviral activity against pseudotype HIV after 2 days in presence 40 mg/mL human serum albumin; assay type: functional, organism-based; conditions: Human immunodeficiency virus 1, 48 h
Procedure, shortened: (§2)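 Pseudotyped HIV luciferase assay in 293T cells (2 × 10^4 per well), 2 days at 37 °C in DMEM + 10% FCS, luminescence read-out. Run with and without added serum protein, 40 mg/mL HSA. Line 5 is the ratio of the IC50 with HSA to the IC50 without.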

[5] = system: Human immunodeficiency virus 1; test: Antiviral activity against HIV1 3B infected in human MT4 cells assessed as inhibition of virus-induced cytopathic effect after 5 days by MTS method; assay type: functional, organism-based; conditions: Human immunodeficiency virus 1, 3B, MT4, 120 h
Procedure, shortened: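 HIV-1 IIIB infection of MT-4 cells (HTLV-1 transformed) for 1 h at 37 °C, 5% CO2. Cells then added to compounds prediluted in RPMI with FBS and gentamicin; final assay medium had 15% FBS and 10% T-cell growth factor. Incubated 5 days at 37 °C. Virus-induced cytopathic effect read by MTS staining, OD 492 nm. Cytotoxicity measured in parallel.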

[6] = Cytotoxicity against human MT4 cells after 5 days by MTS assay; assay type: cell-based; conditions: read-out: CCIC50; procedure, shortened: as §1
MT4 [7] = test: Cytotoxicity against human MT4 cells up to =>7 uM after 5 days by MTS assay; assay type: cell-based; conditions: mt4, 120 h; procedure, shortened: as §1
[8] = Therapeutic index, ratio of CCIC50 for human MT4 cells to IC50 for HIV1 3B; assay type: cell-based; procedure, shortened: as §1
[9] = system: Human immunodeficiency virus 1; test: Antiviral activity against HIV1 3B infected in human MT4 cells assessed as inhibition of virus-induced cytopathic effect albumin after 5 days by MTS method in presence of 40 mg/mL human serum albumin; assay type: functional, organism-based; conditions: Human immunodeficiency virus 1, 3B, MT4, 120 h
Procedure, shortened: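 HIV-1 IIIB infection of MT-4 cells for 1 h at 37 °C, then cells added to prediluted compounds in RPMI with 15% FBS, 10% T-cell growth factor, 10 µg/mL gentamicin, plus 40 mg/mL HSA. 5 days at 37 °C, 5% CO₂. Cytopathic effect read by MTS staining at OD 492 nm. Mean ± standard error where N > 1.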

[10] = system: Human immunodeficiency virus 1; test: Ratio of IC50 for HIV1 3B in presence of human serum albumin to IC50 for HIV1 3B in absence of human serum albumin; assay type: functional
Procedure, shortened: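 MT-4/HIV-1 IIIB MTS cytopathic-effect assay, 5 days at 37 °C, run in standard medium and again with 40 mg/mL HSA added. The ratio compares the IC50 with HSA to the IC50 without.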

[11] = Clearance in CD rat at 1 mg/kg, iv; assay type: ADME, organism-based; parameters: dose 1 mg/kg, route intravenous; conditions: in vivo
Procedure, shortened: (§3)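 Male CD rats, n = 2, given 1 mg/kg iv (1 mL/kg, fasted) in 10% DMSO/15% Solutol/75% 0.05 M […]. Blood drawn via implanted venous cannula at timed intervals over 24 h, EDTA plasma analysed by LC/MS/MS.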

Rattus norvegicus = test: Hepatic blood flow in CD rat at 1 mg/kg, iv; assay type: ADME, organism-based, Liver; parameters: dose 1 mg/kg, route intravenous; conditions: in vivo
[12] = Volume of distribution at steady state in CD rat at 1 mg/kg, iv; assay type: ADME, organism-based; parameters: dose 1 mg/kg, route intravenous; conditions: in vivo, read-out: Vdss; procedure, shortened: as §3
[13] = Oral bioavailability in fasted CD rat at 5 mg/kg; assay type: ADME, organism-based; conditions: in vivo
Procedure, shortened: (§4)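 Male CD rats, n = 2 per arm, dosed 5 mg/kg po (5 mL/kg) in 10% DMSO/15% Solutol/75% 0.05 M […]. Fasted arm had food removed the evening before and returned 4 h post-dose; other arm nonfasted. Cannula blood sampled over 24 h, EDTA plasma by LC/MS/MS. Bioavailability referenced to the 1 mg/kg iv arm.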

[14] = Oral bioavailability in non fasted CD rat at 5 mg/kg; assay type: ADME, organism-based; conditions: in vivo; procedure, shortened: as §4
[15] = system: Human immunodeficiency virus; test: Ratio of IC50 for pseudotype HIV in presence of human serum albumin to IC50 for pseudotype HIV in absence of human serum albumin; assay type: functional; procedure, shortened: as §2

| Compound | pIC50 [2] | pIC50 [3] | pIC50 [4] | pIC50 [5] | CC50 at 120 h [6] | Activity (MT4 [7]) | other results |
| --- | --- | --- | --- | --- | --- | --- | --- |
| COCCNC(=O)c1c(O)c2ncc(Cc3ccccc3)cc2[nH]c1=O | 8.15 | 7.85 | 7.23 | 7.04 | > 10000 nM | – | Activity (MT4 [1]): Non-toxic |
| CCOC(=O)c1c(O)c2ncc(Cc3ccc(F)cc3)cc2n(CC2CC2)c1=O | 7.82 | 6.45 | – | – | – | – | – |
| CC(C)CNC(=O)c1c(O)c2ncc(Cc3ccc(F)cc3)cc2[nH]c1=O | 8.22 | 8.40 | 5.60 | 7.17 | 7000 nM | Non-toxic | selectivity ratio [8]: > 100 |
| CCNC(=O)c1c(O)c2ncc(Cc3ccc(F)cc3)cc2n(C)c1=O | 8.40 | 8.80 | 6.18 | 8.46 | > 50000 nM | Non-toxic | pIC50 [9]: 5.40 |
| COCCNC(=O)c1c(O)c2ncc(Cc3ccc(F)cc3)cc2n(C)c1=O | 8.40 | 8.70 | 7.30 | 8.30 | > 20000 nM | – | pIC50 [9]: 7.32; Ratio IC50 [10]: <10; clearance [11]: 11.8 mL/min/kg; QH (Rattus norvegicus): 20%; Vd [12]: 0.6 L/kg; bioavailability [13]: 25%; bioavailability [14]: 20% |
| CCOC(=O)c1c(O)c2ncc(Cc3ccccc3)cc2[nH]c1=O | 8.52 | 5.43 | – | < 4.40 | 103000 nM | – | – |
| CCOC(=O)c1c(O)c2ncc(Cc3ccc(F)cc3)cc2[nH]c1=O | 7.89 | 5.92 | – | 5.92 | – | – | – |
| NC(=O)c1c(O)c2ncc(Cc3ccc(F)cc3)cc2[nH]c1=O | 7.35 | 7.18 | 6.18 | – | – | – | Ratio IC50 [15]: 10 |
| COCCNC(=O)c1c(O)c2ncc(Cc3ccc(F)cc3)cc2[nH]c1=O | 8.30 | 8.38 | 7.44 | 7.44 | > 8000 nM | – | Activity (MT4 [1]): Non-toxic |
| COC(=O)c1c(O)c2ncccc2[nH]c1=O | < 3.30 | < 4.85 | – | < 3.90 | > 125000 nM | – | – |
| CNC(=O)c1c(O)c2ncc(Cc3ccc(F)cc3)cc2[nH]c1=O | 8.22 | 8.47 | 6.92 | 7.52 | > 8000 nM | Non-toxic | selectivity ratio [8]: > 100 |
| CCOC(=O)c1c(O)c2ncc(Cc3ccc(F)cc3)cc2n(C)c1=O | 8.22 | 7.11 | 4.92 | 5.89 | 6000 nM | – | – |
| CNC(=O)c1c(O)c2ncc(Cc3ccc(F)cc3)cc2n(C)c1=O | 8.39 | 8.85 | 7.24 | 7.96 | 20000 nM | Non-toxic | – |
| COC(=O)c1c(O)c2ncc(Cc3ccccc3)cc2[nH]c1=O | 8.10 | 4.85 | – | < 3.90 | > 125000 nM | – | – |
| CCOC(=O)c1c(O)c2ncc(Cc3ccc(F)cc3)cc2n(CC(C)C)c1=O | 7.66 | 6.81 | – | – | – | – | – |
| O=C(NC1CC1)c1c(O)c2ncc(Cc3ccc(F)cc3)cc2[nH]c1=O | 8.00 | 8.10 | < 4.85 | 7.11 | > 8000 nM | Non-toxic | selectivity ratio [8]: > 100 |
